{
  "source": "paper PMC3947091",
  "about": "(Molecular imaging and biology : MIB : the official …, 2014)",
  "key": {"glioblastomas": {"system": "glioblastomas", "settings": "90 of 139 patients; white light comparison 47 (36 %) of 131 patients; cited from earlier work"}, "U87-Luc tumors [1]": {"system": "U87-Luc tumors", "format": "in vivo, nude mice", "settings": "10 μg", "in_short": "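Male nude mice (8–10 weeks) had 1×10⁶ U87-Luc cells implanted stereotaxically (3 mm deep, 1 mm right, 2.5 mm behind bregma). Tumor take was checked by bioluminescence on day 10 (iv d-luciferin 4 mg/kg). Cy5.5-labeled test probe or scrambled control, 10 μg, given by tail vein. NIR imaging at 1, 4 and 24 h (ex 675 nm, em 695–770 nm). Mice killed at each time point (n=4); organs weighed and imaged ex vivo. Manual ROI, photons/s/cm².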"}, "U251-Luc tumors [2]": {"system": "U251-Luc tumors", "test": "NIR optical imaging, orthotopic U251-Luc tumors", "format": "in vivo, nude mice", "settings": "24 h after tail vein injection, 10 μg", "in_short": "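Orthotopic xenograft made with 3×10⁶ U251-Luc cells stereotaxically implanted in male nude mice (8–10 weeks; 3 mm deep, 1 mm right, 2.5 mm behind bregma). Bioluminescence check on day 10. Tail-vein injection of 10 μg Cy5.5-labeled probe (n=12). NIR imaging at 1, 4 and 24 h (ex 675 nm/30 nm bandwidth, em 695–770 nm); tissues analyzed ex vivo at 24 h. Manual ROI, photons/s/cm².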"}, "U87-Luc tumors [3]": {"system": "U87-Luc tumors", "test": "μPET/CT imaging, orthotopic U87-Luc tumors", "format": "in vivo, nude mice", "settings": "1 and 24 h after tail vein injection, 7.4 MBq", "in_short": "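Orthotopic U87-Luc nude mice (n=4; 1×10⁶ cells implanted stereotaxically) received ⁶⁴Cu-labeled probe, 7.4 MBq (200 μCi, 0.5–1.0 μg), by tail vein. μPET/CT imaging at 1 and 24 h. Mean activities computed within ROIs drawn on tumor and normal brain, with a 1%-injected-dose standard placed beside the animal.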"}, "U251-Luc tumors [4]": {"system": "U251-Luc tumors", "test": "μPET/CT imaging with blocking experiment, orthotopic U251-Luc tumors", "format": "in vivo, nude mice", "in_short": "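In orthotopic U251-Luc nude mice (n=3), ⁶⁴Cu-labeled probe (7.4 MBq, 0.5–1.0 μg) was given by tail vein, alone or with 50 μg/mouse of unlabeled probe for blocking. μPET/CT at 1 and 24 h. ROIs drawn on tumor, normal brain and a standard holding 1% of the injected dose. Tumor/normal-brain voxel intensity ratio taken from 3D ROIs, reported with SD; Student t test.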"}, "[5]": {"system": "U87-Luc tumors (EphB4, CD31 staining)", "test": "Fluorescence microscopy of excised brain sections, U87-Luc tumors", "format": "in vivo, nude mice", "settings": "EphB4 expression only in tumor microvessels", "in_short": "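Brains with implanted tumor excised from probe-injected nude mice after μPET/CT, snap-frozen, cut at 4 μm. Sections fixed in 4% paraformaldehyde 20 min RT, blocked in 10% goat serum 30 min, and incubated overnight at 4 °C with rabbit anti-human EphB4 (1:100) and rat anti-mouse CD31 (1:50). Alexa 488/594 secondaries (1:500), DAPI counterstain, fluorescence microscopy.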"}},
  "note": "* marks the point of attachment. DOTA = O=C(O)CN1CCN(CC(=O)O)CCN(CC(=O)*)CCN(CC(=O)O)CC1; Cy5.5 = Cy5.5 near-infrared fluorescence dye",
  "data": [
    {"compound": "NCC(=O)CCC(=O)O", "note": "[5-aminolevulinic acid]", "values": [
      {"measurement": "Patients with completely resected glioblastoma", "setting": "glioblastomas", "result": 65, "unit": "%"}
    ]},
    {"compound": "Cy5.5-TNYL-RAWK-DOTA: TNYL-RAW with Cy5.5 at the N-terminus and DOTA at the C-terminus ({Cy5.5}-TNYLFSPNGPIARAWK(DOTA)-NH2)", "values": [
      {"measurement": "Brain tumor uptake clearly shown in NIR fluorescence imaging", "setting": "U87-Luc tumors [1]; U87-Luc tumors, 1, 4 and 24 h after intravenous injection", "result": "clearly shown"},
      {"measurement": "Cy5.5 NIR fluorescence visualization of tumor in mouse brain", "setting": "U87-Luc tumors [1]; U87-Luc, 24 h after tail vein injection", "result": "clearly visualized"},
      {"measurement": "Cy5.5 NIR fluorescence visualization of tumor in mouse brain", "setting": "U251-Luc tumors [2]", "result": "clearly visualized"}
    ]},
    {"compound": "Cy5.5-TNYL-RAWK-^64Cu-DOTA: ^64Cu-labeled Cy5.5-TNYL-RAWK-DOTA, dual-labeled PET/optical probe ({Cy5.5}-TNYLFSPNGPIARAWK(DOTA)-NH2; also: DOTA holds 64Cu)", "values": [
      {"measurement": "μPET/CT visualization of tumors", "setting": "U87-Luc tumors [3]", "result": "clearly visualized"},
      {"measurement": "μPET/CT visualization of tumors, with cold peptide", "setting": "U251-Luc tumors [4]; 1 and 24 h, coinjected cold Cy5.5-TNYL-RAWK-DOTA 50 μg/mouse", "result": "barely discernible"},
      {"measurement": "μPET/CT visualization of tumors, absence of cold peptide", "setting": "U251-Luc tumors [4]; 1 and 24 h after radiotracer injection, 7.4 MBq", "result": "clearly visualized"},
      {"measurement": "Binding site in tumor sections (Cy5.5 signal colocalization)", "setting": "[5]", "result": "bound only to the tumor microvessels"}
    ]}
  ]
}
